ChEMBL document CHEMBL4219132, “Sulfamic acid promoted one-pot synthesis of phenanthrene fused-dihydrodibenzo-quinolinones: Anticancer activity, tubulin polymerization inhibition and apoptosis inducing studies” (Bioorg Med Chem, 2018)

Tests used:
Assay type in all cases: functional, cell-based
[1] = tested on: PC-3; test: Cytotoxicity against human PC3 cells assessed as cell growth inhibition after 48 hrs by MTT assay; details: PC-3, 48 h
Procedure, shortened: (§1)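 MTT assay. Cells were seeded at 1×10^4 per well in their medium with 10% FBS and allowed 24 h at 37 °C. Compound diluted in medium was added alongside a vehicle control and left for 48 h. MTT (0.5 mg/mL) was then added for 4 h, formazan dissolved in DMSO, and absorbance read at 570 nm. IC50 is the concentration inhibiting 50% of cells.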

[2] = tested on: DU-145; test: Cytotoxicity against human DU145 cells assessed as cell growth inhibition after 48 hrs by MTT assay; details: DU-145, 48 h; procedure, shortened: as §1
[3] = tested on: MCF7; test: Cytotoxicity against human MCF7 cells assessed as cell growth inhibition after 48 hrs by MTT assay; details: MCF7, 48 h; procedure, shortened: as §1
[4] = tested on: A549; test: Cytotoxicity against human A549 cells assessed as cell growth inhibition after 48 hrs by MTT assay; details: A549, 48 h; procedure, shortened: as §1
[5] = tested on: HT-29; test: Cytotoxicity against human HT-29 cells assessed as cell growth inhibition after 48 hrs by MTT assay; details: HT-29, 48 h; procedure, shortened: as §1
[6] = tested on: HCT-116; test: Cytotoxicity against human HCT116 cells assessed as cell growth inhibition after 48 hrs by MTT assay; details: HCT-116, 48 h; procedure, shortened: as §1

COc1cc2c3c(c4cc(OC)c(OC)cc4c2cc1OC)C(c1cccc(C(F)(F)F)c1)CC(=O)N3 (stereo not given)
IC50 [1]: 18.5 µM | IC50 [2]: 6.19 µM | IC50 [3]: > 20 µM | IC50 [4]: 5.03 µM | IC50 [5]: 18.7 µM | IC50 [6]: 15.4 µM

COc1cccc(C2CC(=O)Nc3c2c2cc(OC)c(OC)cc2c2cc(OC)c(OC)cc32)c1 (stereo not given)
IC50 [1]: > 20 µM | IC50 [2]: 18.9 µM | IC50 [3]: > 20 µM | IC50 [4]: > 20 µM | IC50 [5]: > 20 µM | IC50 [6]: > 20 µM

COc1ccc(C2CC(=O)Nc3c2c2cc(OC)c(OC)cc2c2cc(OC)c(OC)cc32)cc1OC (stereo not given)
IC50 [1]: > 20 µM | IC50 [2]: 13.1 µM | IC50 [3]: > 20 µM | IC50 [4]: 4.09 µM | IC50 [5]: 12.2 µM | IC50 [6]: 8.12 µM

COc1cc2c3c(c4cc(OC)c(OC)cc4c2cc1OC)C(c1ccc(Cl)cc1)CC(=O)N3 (stereo not given)
IC50 [1]: > 20 µM | IC50 [2]: 19 µM | IC50 [3]: > 20 µM | IC50 [4]: 6.49 µM | IC50 [5]: 13.8 µM | IC50 [6]: 14.2 µM

COc1cc2c3c(c4cc(OC)c(OC)cc4c2cc1OC)C(c1cccc2ccccc12)CC(=O)N3 (stereo not given)
IC50 [2]: 16.1 µM | IC50 [3]: > 20 µM | IC50 [4]: 14.7 µM | IC50 [5]: 18.4 µM | IC50 [6]: 17.2 µM

COc1cc2c3c(c4cc(OC)c(OC)cc4c2cc1OC)C(c1ccc(O)c(O)c1)CC(=O)N3 (stereo not given)
IC50 [1]: 19.8 µM | IC50 [2]: > 20 µM | IC50 [3]: > 20 µM | IC50 [4]: 11.6 µM | IC50 [5]: 10.3 µM | IC50 [6]: 12.6 µM

COc1cc2c3c(c4cc(OC)c(OC)cc4c2cc1OC)C(c1sccc1C)CC(=O)N3 (stereo not given)
IC50 [1]: > 20 µM | IC50 [2]: 19.6 µM | IC50 [3]: > 20 µM | IC50 [4]: 15.4 µM | IC50 [5]: > 20 µM | IC50 [6]: > 20 µM

COc1cc2c3c(c4cc(OC)c(OC)cc4c2cc1OC)C(c1ccc(F)c(F)c1)CC(=O)N3 (stereo not given)
IC50 [1]: > 20 µM | IC50 [2]: > 20 µM | IC50 [3]: > 20 µM | IC50 [4]: 7.78 µM | IC50 [5]: 17.9 µM | IC50 [6]: 13.4 µM

COc1cc2c3c(c4cc(OC)c(OC)cc4c2cc1OC)C(c1ccccc1)CC(=O)N3 (stereo not given)
IC50 [1]: > 20 µM | IC50 [2]: 18.8 µM | IC50 [3]: > 20 µM | IC50 [4]: > 20 µM | IC50 [5]: > 20 µM | IC50 [6]: > 20 µM

COc1cc2c3c(c4cc(OC)c(OC)cc4c2cc1OC)C(c1ccc(F)cc1)CC(=O)N3 (stereo not given)
IC50 [1]: 19.9 µM | IC50 [2]: 11.1 µM | IC50 [3]: 12.2 µM | IC50 [4]: 6.29 µM | IC50 [5]: 17.4 µM | IC50 [6]: 16.2 µM

COc1cc2c3c(c4cc(OC)c(OC)cc4c2cc1OC)C(c1ccc(C)cc1)CC(=O)N3 (stereo not given)
IC50 [1]: > 20 µM | IC50 [2]: 16.9 µM | IC50 [3]: > 20 µM | IC50 [4]: 16.7 µM | IC50 [5]: > 20 µM | IC50 [6]: > 20 µM

COc1cc([C@@H]2c3cc4c(cc3[C@@H](O[C@@H]3O[C@@H]5CO[C@@H](C)O[C@H]5[C@H](O)[C@H]3O)[C@H]3COC(=O)[C@H]23)OCO4)cc(OC)c1O [ETOPOSIDE]
IC50 [1]: 5.4 µM | IC50 [2]: 2.13 µM | IC50 [3]: 2.03 µM | IC50 [4]: 3.25 µM | IC50 [6]: 2.6 µM

COc1cc2c3c(c4cc(OC)c(OC)cc4c2cc1OC)C(c1ccc(Br)cc1)CC(=O)N3 (stereo not given)
IC50 [1]: > 20 µM | IC50 [2]: > 20 µM | IC50 [3]: > 20 µM | IC50 [4]: 7.16 µM | IC50 [5]: 15.5 µM | IC50 [6]: 16.5 µM

COc1cc2c3c(c4cc(OC)c(OC)cc4c2cc1OC)C(c1ccc2c(c1)OCCO2)CC(=O)N3 (stereo not given)
IC50 [1]: 18.4 µM | IC50 [2]: > 20 µM | IC50 [3]: > 20 µM | IC50 [4]: 7.95 µM | IC50 [5]: > 20 µM | IC50 [6]: > 20 µM

COc1cc2c3c(c4cc(OC)c(OC)cc4c2cc1OC)C(c1cccc(Br)c1)CC(=O)N3 (stereo not given)
IC50 [1]: > 20 µM | IC50 [2]: 18.5 µM | IC50 [3]: > 20 µM | IC50 [4]: > 20 µM | IC50 [5]: > 20 µM | IC50 [6]: > 20 µM

COc1cc2c3c(c4cc(OC)c(OC)cc4c2cc1OC)C(c1ccc(C(C)C)cc1)CC(=O)N3 (stereo not given)
IC50 [1]: > 20 µM | IC50 [2]: 18.2 µM | IC50 [3]: > 20 µM | IC50 [4]: 8.84 µM | IC50 [5]: 16 µM | IC50 [6]: > 20 µM

COc1cc2c3c(c4cc(OC)c(OC)cc4c2cc1OC)C(c1cccs1)CC(=O)N3 (stereo not given)
IC50 [1]: > 20 µM | IC50 [2]: > 20 µM | IC50 [3]: > 20 µM | IC50 [4]: 8.5 µM | IC50 [5]: 18.9 µM | IC50 [6]: 13.8 µM
